# In ChEMBL document CHEMBL4014276, “Diphenylurea derivatives for combating methicillin- and vancomycin-resistant Staphylococcus aureus” (Eur J Med Chem, 2017):
# Activity calls are given as the source filed them. No cut-off for these calls is given here.
# Assays:
# [1] = tested on: Staphylococcus aureus; assay: Antibacterial activity against methicillin-resistant Staphylococcus aureus USA200 NRS383 clinical isolate preincubated followed by bacterial subculturing for 2 weeks; assay type: functional
# [2] = tested on: Staphylococcus aureus; assay: Bactericidal activity against methicillin-resistant Staphylococcus aureus USA400 assessed as time required to reduce log10CFU of bacterial load at 4 times MIC by time kill assay; assay type: functional
# [3] = tested on: Staphylococcus aureus; assay: Antibacterial activity against methicillin-resistant Staphylococcus aureus USA400 infected in Caenorhabditis elegans AU37 harboring (sek-1(km4);glp-4(bn2)I) mutant assessed as reduction in colony forming units at 10 ug/ml after 20 hrs by microscopic method relative to control; assay type: functional; parameters: scale not given: the % may be the effect or the level left
# How it was run: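 C. elegans AU37 L4/adult worms infected on MRSA USA400 lawn 6 h, washed in M9; 15-25 worms per well treated with 10 µg/mL in triplicate for 20 h, PBS negative control; worms lysed with silicon carbide, plated on TSA with 5 µg/mL nalidixic acid, 37 °C 18 h; CFU per worm, Student's t-test with Holm-Sidak correction.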
# [4] = Cmax in naive Sprague-Dawley rat at 50 mg/kg ,po administered via gavage by LC-MS/MS method; assay type: ADME, organism-based; parameters: dose 50 mg/kg, route oral; conditions: in vivo
# How it was run: (§1)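 Male naïve rats, three animals; single oral gavage dose in 5% ethanol, 45% PEG 400, 50% water. Blood drawn into EDTA-K2 tubes over 24 h post dose; plasma protein-precipitated with acetonitrile, parent quantified by LC/MS/MS.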
# [5] = tested on: Staphylococcus aureus; assay: Bactericidal activity against methicillin-resistant Staphylococcus aureus USA400 infected in mouse J774 cells assessed as reduction in colony forming units at 16 ug/ml after 24 hrs by time kill assay relative to control; parameters: scale not given: the % may be the effect or the level left
# [6] = Apparent permeability across basolateral to apical side in human Caco2 cells at 10 uM after 2 hrs by LC-MS/MS method; assay type: ADME, cell-based; conditions: Caco-2
# [7] = tested on: Staphylococcus aureus; assay: Antibacterial activity against vancomycin-resistant Staphylococcus aureus VRSA4 after 20 hrs by broth microdilution method; assay type: functional; conditions: VRSA4, 20 h
# How it was run: (§2)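 CLSI broth microdilution in cation-adjusted Mueller Hinton broth; compounds serially diluted, triplicate samples; 37 °C, 20 h. MIC read visually as lowest concentration with no visible growth; mean of triplicate determinations reported.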
# [8] = tested on: Staphylococcus aureus; assay: Bactericidal activity against vancomycin-resistant Staphylococcus aureus VRSA4 after 18 hrs by broth microdilution method; assay type: functional; conditions: VRSA4, 18 h
# How it was run: (§3)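 From MIC wells without visible growth, 5 uL spotted onto Tryptic soy agar, incubated 37 °C for at least 18 h; MBC taken as lowest concentration giving 99.9% growth inhibition.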
# [9] = tested on: Staphylococcus aureus; assay: Bactericidal activity against Staphylococcus aureus RN4220 NRS107 clinical isolate after 18 hrs by broth microdilution method; assay type: functional; conditions: RN4220 NRS107, 18 h; how it was run: as §3
# [10] = tested on: Staphylococcus aureus; assay: Antibacterial activity against methicillin-resistant Staphylococcus aureus USA400 NRS123 clinical isolate after 20 hrs by broth microdilution method; assay type: functional; conditions: USA400 NRS123, 20 h; how it was run: as §2
# [11] = Efflux ratio of apparent permeability across basolateral to apical over apical to basolateral side in human Caco2 cells at 10 uM after 2 hrs by LC-MS/MS method; assay type: ADME, cell-based; conditions: Caco-2
# [12] = tested on: Staphylococcus aureus; assay: Antibacterial activity against methicillin-resistant Staphylococcus aureus USA200 NRS383 clinical isolate after 20 hrs by broth microdilution method; assay type: functional; conditions: USA200 NRS383, 20 h; how it was run: as §2
# [13] = tested on: Staphylococcus aureus; assay: Bactericidal activity against methicillin-resistant Staphylococcus aureus USA200 NRS383 clinical isolate after 18 hrs by broth microdilution method; assay type: functional; conditions: USA200 NRS383, 18 h; how it was run: as §3
# [14] = Apparent permeability across apical to basolateral side in human Caco2 cells at 10 uM after 2 hrs by LC-MS/MS method; assay type: ADME, cell-based; conditions: Caco-2
# [15] = tested on: Staphylococcus aureus; assay: Bactericidal activity against methicillin-resistant Staphylococcus aureus USA400 NRS123 clinical isolate assessed as disruption of bacterial membrane by measuring leakage of 260 nM absorbing material at 5 times MIC after 30 mins by spectrophotometric method; assay type: functional
# [16] = tested on: Staphylococcus aureus; assay: Bactericidal activity against methicillin-resistant Staphylococcus aureus USA300 NRS384 clinical isolate after 18 hrs by broth microdilution method; assay type: functional; conditions: USA300 NRS384, 18 h; how it was run: as §3
# [17] = tested on: Staphylococcus aureus; assay: Antibacterial activity against methicillin-resistant Staphylococcus aureus USA300 NRS384 clinical isolate preincubated followed by bacterial subculturing for 2 weeks; assay type: functional
# [18] = Tmax in naive Sprague-Dawley rat at 50 mg/kg ,po administered via gavage by LC-MS/MS method; assay type: ADME, organism-based; conditions: in vivo; how it was run: as §1
# [19] = tested on: J774; assay: Cytotoxicity against mouse J774 cells up to 16 ug/ml after 24 hrs by MTS assay; assay type: cell-based; conditions: j774, 24 h
# How it was run: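 Murine macrophages cultured in DMEM plus 10% FBS, 37 °C, 5% CO2; compounds at 8, 16, 32, 64 µg/mL in triplicate for 24 h against DMSO-matched controls. MTS reagent 4 h, read at OD490. Viability as % of DMSO control (triplicate mean ± SD); one-way ANOVA, Dunnett's post hoc, P < 0.05.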
# [20] = tested on: Staphylococcus aureus; assay: Antibacterial activity against methicillin-resistant Staphylococcus aureus USA300 NRS384 clinical isolate after 20 hrs by broth microdilution method; assay type: functional; conditions: USA300 NRS384, 20 h; how it was run: as §2
# [21] = AUClast in naive Sprague-Dawley rat at 50 mg/kg ,po administered via gavage by LC-MS/MS method; assay type: ADME, organism-based; parameters: dose 50 mg/kg, time 0 - last, route oral; conditions: in vivo; how it was run: as §1
# [22] = Intrinsic clearance in human liver microsomes in presence of NADPH by LC-MS/MS method; assay type: ADME, microsome; conditions: read-out: CLH
# [23] = tested on: Staphylococcus aureus; assay: Antibacterial activity against vancomycin-resistant Staphylococcus aureus VRSA10 after 20 hrs by broth microdilution method; assay type: functional; conditions: VRSA10, 20 h; how it was run: as §2
# [24] = tested on: Staphylococcus aureus; assay: Bactericidal activity against methicillin-resistant Staphylococcus aureus USA400 NRS123 clinical isolate after 18 hrs by broth microdilution method; assay type: functional; conditions: USA400 NRS123, 18 h; how it was run: as §3
# [25] = Mean residence time in naive Sprague-Dawley rat at 50 mg/kg ,po administered via gavage by LC-MS/MS method; assay type: ADME, organism-based; conditions: in vivo; how it was run: as §1
# [26] = tested on: Staphylococcus aureus; assay: Bactericidal activity against vancomycin-resistant Staphylococcus aureus VRSA10 after 18 hrs by broth microdilution method; assay type: functional; conditions: VRSA10, 18 h; how it was run: as §3
# [27] = tested on: Staphylococcus aureus; assay: Bactericidal activity against methicillin-resistant Staphylococcus aureus USA400 infected in mouse J774 cells assessed as reduction in colony forming units at 16 ug/ml after 4 hrs by time kill assay relative to control; assay type: functional; parameters: scale not given: the % may be the effect or the level left
# How it was run: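 J774 murine macrophages in DMEM/10% FBS infected with MRSA USA400 at MOI ~100:1 for 1 h, extracellular bacteria killed with gentamicin 50 µg/mL; treated at 16 µg/mL in triplicate; after 4, 8 or 24 h cells washed, lysed with 0.1% Triton X-100, plated for CFU; percent reduction versus untreated, t-test.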
# [28] = tested on: Staphylococcus aureus; assay: Bactericidal activity against methicillin-resistant Staphylococcus aureus USA100 NRS382 clinical isolate after 18 hrs by broth microdilution method; assay type: functional; conditions: USA100 NRS382, 18 h; how it was run: as §3
# [29] = Half life in human liver microsomes in presence of NADPH by LC-MS/MS method; assay type: ADME, microsome
# [30] = Half life in human liver microsomes in absence of NADPH by LC-MS/MS method; assay type: ADME, microsome
# [31] = Total AUC in naive Sprague-Dawley rat at 50 mg/kg ,po administered via gavage by LC-MS/MS method; assay type: ADME, organism-based; parameters: dose 50 mg/kg, time AUCmax, route oral; conditions: in vivo; how it was run: as §1
structure (smiles),measurement,setting,value
C/C(=N\NC(=N)N)c1ccc(NC(=O)Nc2ccc(OC3CCCCCC3)cc2)cc1,Activity,[1],Active
same,Time,[2],<=4 hr
same,Activity,[3],>50%
same,Cmax,[4],16.3 ng/mL
same,Activity,[5],69%
same,"Papp B→A at 2 h, 10 µM",[6],51.9 ×10⁻⁶ cm/s
same,MIC,[7],2 µg/mL
same,MBC,[8],4 µg/mL
same,MBC,[9],4 µg/mL
same,MIC,[10],4 µg/mL
same,"efflux ratio at 2 h, 10 µM",[11],> 1000
same,MIC,[12],2 µg/mL
same,MBC,[13],4 µg/mL
same,"Papp A→B at 2 h, 10 µM",[14],0.039 ×10⁻⁶ cm/s
same,Activity,[15],inactive
same,MBC,[16],4 µg/mL
same,Activity,[17],Active
same,Tmax,[18],9.33 h
same,Activity,[19],Non-Toxic
same,MIC,[20],2 µg/mL
same,AUC(0-t),[21],218 ng·h/mL
same,microsomal CLint,[22],33.9 µL/min/mg
same,MIC,[23],8 µg/mL
same,MBC,[24],4 µg/mL
same,MRT,[25],28.4 h
same,MBC,[26],8 µg/mL
same,Activity,[27],5%
same,MBC,[28],4 µg/mL
same,half-life,[29],1.14 h
same,half-life,[30],0.897 h
same,AUC,[31],384 ng·h/mL
